ChEMBL document CHEMBL1142488, “Synthesis of N-substituted 5-[2-(N-alkylamino)ethyl]dibenzo[c,h][1,6]naphthyridines as novel topoisomerase I-targeting antitumor agents” (Bioorg Med Chem, 2008)

What was measured:
[1] = target: T1, DNA topoisomerase 1 (Homo sapiens) (UniProt P11387); experiment: Inhibition of human topoisomerase 1 mediated DNA cleavage assessed as effective drug concentration causing 10% YepG plasmid cleavage relative to camptothecin; conditions: in the assay text read “relative to topotecan” for “relative to camptothecin”
T1 sequence (whole entry): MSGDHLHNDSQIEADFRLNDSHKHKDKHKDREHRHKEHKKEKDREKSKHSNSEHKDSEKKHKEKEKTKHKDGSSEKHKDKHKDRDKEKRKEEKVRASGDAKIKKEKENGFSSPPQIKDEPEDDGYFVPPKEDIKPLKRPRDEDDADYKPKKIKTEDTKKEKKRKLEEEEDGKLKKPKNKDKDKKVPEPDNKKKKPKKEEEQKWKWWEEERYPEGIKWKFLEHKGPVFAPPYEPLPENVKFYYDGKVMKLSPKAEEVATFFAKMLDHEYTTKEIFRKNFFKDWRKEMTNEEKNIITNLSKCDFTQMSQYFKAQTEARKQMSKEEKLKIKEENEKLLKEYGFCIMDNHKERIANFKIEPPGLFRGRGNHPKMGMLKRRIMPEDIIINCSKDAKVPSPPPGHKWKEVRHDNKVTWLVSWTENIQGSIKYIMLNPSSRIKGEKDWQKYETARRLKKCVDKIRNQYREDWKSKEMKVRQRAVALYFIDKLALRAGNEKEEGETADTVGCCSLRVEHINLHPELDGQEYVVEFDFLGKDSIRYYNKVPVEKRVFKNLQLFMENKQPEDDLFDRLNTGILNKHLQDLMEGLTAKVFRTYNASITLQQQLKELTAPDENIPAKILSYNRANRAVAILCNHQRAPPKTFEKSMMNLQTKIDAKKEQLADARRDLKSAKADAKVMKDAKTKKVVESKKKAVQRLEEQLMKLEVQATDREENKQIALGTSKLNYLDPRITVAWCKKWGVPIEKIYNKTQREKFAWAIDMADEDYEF
In short: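 Stopped with SDS and proteinase K, 1 h at 37 °C. Alkali-denatured with NaOH/EDTA/sucrose/bromophenol blue, then run on neutral agarose gel.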

[2] = Cytotoxicity against human RPMI8402 cells after MTT assay; assay type: functional, cell-based; conditions: RPMI 8402
In short: (§1)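 Suspension cultures at 37 °C, 5% CO2, in RPMI with 10% heat-inactivated FBS, 2 mM L-glutamine, penicillin and streptomycin. Continuous 4-day exposure to a range of drug concentrations, then MTT read-out to give IC50. Drug-free control included. At least two runs, six replicate wells each.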

[3] = Cytotoxicity against camptothecin-resistant human CPT-K5 cells after MTT assay; assay type: functional, cell-based; in short: as §1
P388 = experiment: Cytotoxicity against mouse P388 cells after MTT assay; assay type: functional, cell-based; in short: as §1
[4] = Cytotoxicity against camptothecin-resistant and TOP1 deficient mouse P388/CPT45 cells after MTT assay; assay type: functional, cell-based; conditions: P388CPT45; in short: as §1
[5] = Cytotoxicity against human KB3-1 cells after MTT assay; assay type: functional, cell-based; conditions: KB 3-1
In short: (§2)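 IC50 after continuous 4-day exposure to varying drug concentrations, with MTT read at the end of day 4. A drug-free control was included. At least two runs, each in six replicate wells.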

[6] = Cytotoxicity against multidrug resistant human KBH5.0 cells overexpressing BCRP after MTT assay; assay type: functional, cell-based; conditions: KBH5.0 cell; in short: as §2
MDA-MB-435 (human) [7] = experiment: Antitumor activity against human MDA-MB-435 cells xenografted in NCR/NU NU mouse assessed as tumor volume measured on day 7 initially dosed at 5 mg/kg, ip qd x 5/week for 1 week and dose schedule adjusted to achieve total dose of 301 mg/kg
MDA-MB-435 (human) [8] = experiment: Antitumor activity against human MDA-MB-435 cells xenografted in NCR/NU NU mouse assessed as tumor volume measured on day 14 initially dosed at 5 mg/kg, ip qd x 5/week for 1 week and dose schedule adjusted to achieve total dose of 301 mg/kg
MDA-MB-435 (human) [9] = experiment: Antitumor activity against human MDA-MB-435 cells xenografted in NCR/NU NU mouse assessed as tumor volume measured on day 21 initially dosed at 5 mg/kg, ip qd x 5/week for 1 week and dose schedule adjusted to achieve total dose of 301 mg/kg
MDA-MB-435 (human) [10] = experiment: Antitumor activity against human MDA-MB-435 cells xenografted in NCR/NU NU mouse assessed as tumor volume measured on day 28 initially dosed at 5 mg/kg, ip qd x 5/week for 1 week and dose schedule adjusted to achieve total dose of 301 mg/kg
MDA-MB-435 (human) [11] = experiment: Antitumor activity against human MDA-MB-435 cells xenografted in NCR/NU NU mouse assessed as tumor volume measured on day 35 initially dosed at 5 mg/kg, ip qd x 5/week for 1 week and dose schedule adjusted to achieve total dose of 301 mg/kg
MDA-MB-435 (human) [12] = experiment: Antitumor activity against human MDA-MB-435 cells xenografted in NCR/NU NU mouse assessed as tumor volume measured on day 42 initially dosed at 5 mg/kg, ip qd x 5/week for 1 week and dose schedule adjusted to achieve total dose of 301 mg/kg
MDA-MB-435 (human) [13] = experiment: Antitumor activity against human MDA-MB-435 cells xenografted in NCR/NU NU mouse assessed as tumor volume measured on day 49 initially dosed at 5 mg/kg, ip qd x 5/week for 1 week and dose schedule adjusted to achieve total dose of 301 mg/kg
[14] = Cytotoxicity against multidrug resistant human KBV-1 cells overexpressing MDR1 after MTT assay; assay type: functional, cell-based; conditions: KB-V1; in short: as §2
MDA-MB-435 (human) [15] = experiment: Antitumor activity against human MDA-MB-435 cells xenografted in NCR/NU NU mouse assessed as tumor volume measured on day 7 initially dosed at 5 mg/kg, ip qd x 5/week for 1 week and was gradually increased to 7 mg/kg x 5/week schedule
MDA-MB-435 (human) [16] = experiment: Antitumor activity against human MDA-MB-435 cells xenografted in NCR/NU NU mouse assessed as tumor volume measured on day 14 initially dosed at 5 mg/kg, ip qd x 5/week for 1 week and was gradually increased to 7 mg/kg x 5/week schedule
MDA-MB-435 (human) [17] = experiment: Antitumor activity against human MDA-MB-435 cells xenografted in NCR/NU NU mouse assessed as tumor volume measured on day 21 initially dosed at 5 mg/kg, ip qd x 5/week for 1 week and was gradually increased to 7 mg/kg x 5/week schedule
MDA-MB-435 (human) [18] = experiment: Antitumor activity against human MDA-MB-435 cells xenografted in NCR/NU NU mouse assessed as tumor volume measured on day 28 initially dosed at 5 mg/kg, ip qd x 5/week for 1 week and was gradually increased to 7 mg/kg x 5/week schedule
MDA-MB-435 (human) [19] = experiment: Antitumor activity against human MDA-MB-435 cells xenografted in NCR/NU NU mouse assessed as tumor volume measured on day 35 initially dosed at 5 mg/kg, ip qd x 5/week for 1 week and was gradually increased to 7 mg/kg x 5/week schedule
MDA-MB-435 (human) [20] = experiment: Antitumor activity against human MDA-MB-435 cells xenografted in NCR/NU NU mouse assessed as tumor volume measured on day 42 initially dosed at 5 mg/kg, ip qd x 5/week for 1 week and was gradually increased to 7 mg/kg x 5/week schedule
MDA-MB-435 (human) [21] = experiment: Antitumor activity against human MDA-MB-435 cells xenografted in NCR/NU NU mouse assessed as tumor volume measured on day 49 initially dosed at 5 mg/kg, ip qd x 5/week for 1 week and was gradually increased to 7 mg/kg x 5/week schedule
MDA-MB-435 (human) [22] = experiment: Antitumor activity against human MDA-MB-435 cells xenografted in NCR/NU NU mouse assessed as tumor volume measured on day 7 initially dosed at 1.5 mg/kg, ip qd x 3/5 days schedule; conditions: route intraperitoneal
[23] = tested on: MDA-MB-435 (Homo sapiens); experiment: Antitumor activity against human MDA-MB-435 cells xenografted in NCR/NU NU mouse assessed as tumor volume measured on day 14 initially dosed at 1.5 mg/kg, ip qd x 3/5 days schedule; conditions: route intraperitoneal
[24] = tested on: MDA-MB-435 (Homo sapiens); experiment: Antitumor activity against human MDA-MB-435 cells xenografted in NCR/NU NU mouse assessed as tumor volume measured on day 21 initially dosed at 1.5 mg/kg, ip qd x 3/5 days schedule; conditions: route intraperitoneal
[25] = tested on: MDA-MB-435 (Homo sapiens); experiment: Antitumor activity against human MDA-MB-435 cells xenografted in NCR/NU NU mouse assessed as tumor volume measured on day 28 initially dosed at 1.5 mg/kg, ip qd x 3/5 days schedule; conditions: route intraperitoneal
[26] = tested on: MDA-MB-435 (Homo sapiens); experiment: Antitumor activity against human MDA-MB-435 cells xenografted in NCR/NU NU mouse assessed as tumor volume measured on day 35 initially dosed at 1.5 mg/kg, ip qd x 3/5 days schedule; conditions: route intraperitoneal
[27] = tested on: MDA-MB-435 (Homo sapiens); experiment: Antitumor activity against human MDA-MB-435 cells xenografted in NCR/NU NU mouse assessed as tumor volume measured on day 42 initially dosed at 1.5 mg/kg, ip qd x 3/5 days schedule; conditions: route intraperitoneal
[28] = tested on: MDA-MB-435 (Homo sapiens); experiment: Antitumor activity against human MDA-MB-435 cells xenografted in NCR/NU NU mouse assessed as tumor volume measured on day 49 initially dosed at 1.5 mg/kg, ip qd x 3/5 days schedule; conditions: route intraperitoneal

Row | Structure (SMILES) | Activity [1] | IC50 [2] [µM] | IC50 [3] [µM] | IC50 (P388) [µM] | IC50 [4] [µM] | IC50 [5] [µM] | IC50 [6] [µM] | IC50 [14] [µM] | also measured
1 | COc1cc2c(=O)n(CCN(C)CC(N)=O)c3c4cc5c(cc4ncc3c2cc1OC)OCO5 | 0.3 | 0.003 | 3.5 | 0.009 | 0.39 | 0.01 | 0.32 |  | Activity (MDA-MB-435 (human) [7]): 147 mm3; Activity (MDA-MB-435 (human) [8]): 178 mm3; Activity (MDA-MB-435 (human) [9]): 230 mm3; Activity (MDA-MB-435 (human) [10]): 319 mm3; Activity (MDA-MB-435 (human) [11]): 344 mm3; Activity (MDA-MB-435 (human) [12]): 434 mm3; Activity (MDA-MB-435 (human) [13]): 527 mm3
2 | C#CCN(C)CCn1c(=O)c2cc(OC)c(OC)cc2c2cnc3cc4c(cc3c21)OCO4 | 0.1 | 0.008 | 4.5 | 0.02 | 0.4 |  | 0.034 | 0.07 | Activity (MDA-MB-435 (human) [15]): 144 mm3; Activity (MDA-MB-435 (human) [16]): 167 mm3; Activity (MDA-MB-435 (human) [17]): 218 mm3; Activity (MDA-MB-435 (human) [18]): 284 mm3; Activity (MDA-MB-435 (human) [19]): 317 mm3; Activity (MDA-MB-435 (human) [20]): 358 mm3; Activity (MDA-MB-435 (human) [21]): 433 mm3
3 | COc1cc2c(=O)n(CCN(C)C)c3c4cc5c(cc4ncc3c2cc1OC)OCO5 | 0.3 | 0.002 | 0.9 |  | 0.23 | 0.005 | 0.006 | 0.005 | Activity (MDA-MB-435 (human) [22]): 120 mm3; Activity [23]: 123 mm³; Activity [24]: 145 mm³; Activity [25]: 158 mm³; Activity [26]: 175 mm³; Activity [27]: 189 mm³; Activity [28]: 242 mm3
